# Shown are actives, neighbours in structure and some others; about 2.5% of the full set was active somewhere.
# OX1R antag-1: human HCRTR1 antagonism; O43613; AID 434989; inhibition, % at 5 µM; CHO/OX1R cells, Fluo-8 calcium fluorescence, orexin A; 0.43% of 330,000 active;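 active means inhibition above its plate's threshold, mean inhibition of all tested compounds on the plate plus 3 SD, cut at about 37% in these data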
# TRPN1 ag: agonists of zebrafish TRPN1 channel; activation, % at 3 µM; 0.18% of 220,000 active; HEK293 zebrafish TRPN1-YFP, Fluo-8 calcium fluorescence; 100% = response to 87 µM carbachol;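 active means activation above its plate's cutoff, the mean activation of test wells on that plate plus 3 SD, cut at about 19% in these data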
#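 System: zebrafish TRPN1-YFP in HEK293 cells / Dosing: 3 µM single point / Timing: dye loading 1 h at 37 °C, then 30 min room temperature / Signal: Fluo-8 calcium fluorescence, excitation 470-495 nm, emission 515-575 nm / Read-out basis: percent activation from peak over basal fluorescence ratio, control-normalized / Control set: high carbachol 87 µM, low DMSO alone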
# CHO parental Ca: signal in parental CHO cells, OX1R antagonist counter-screen | parental CHO-K1, ATP-induced calcium, Fluo-8 fluorescence | inhibition, % at 5.6 µM | 0.63% of 330,000 active | AID 463079;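 active means inhibition above that plate's mean sample inhibition plus 3 SD, cut at about 26% in these data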
#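 Assay system: parental CHO cells; Read-out basis: percent inhibition of ATP-evoked calcium rise, normalized to controls; Benchmarks: ATP and no-ATP DMSO wells; Compound dosing: single nominal dose of 5.6 µM per compound; Signal: Fluo-8 calcium dye fluorescence; Also added: ATP as calcium-mobilizing challenge; Repeats: singlicate.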
# TRPML3 ag: human mucolipin-3 channel agonism; Q8TDD5; HEK293 TRPML3-YFP, Fluo-8 calcium fluorescence; 100% = the carbachol control signal; activation, % at 3 µM; 0.29% of 220,000 active;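 active means activation above its plate's cutoff, the mean activation of the plate's test wells plus 3 SD, cut at about 12% in these data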
# Target sequence (Q8TDD5 whole entry, looked up): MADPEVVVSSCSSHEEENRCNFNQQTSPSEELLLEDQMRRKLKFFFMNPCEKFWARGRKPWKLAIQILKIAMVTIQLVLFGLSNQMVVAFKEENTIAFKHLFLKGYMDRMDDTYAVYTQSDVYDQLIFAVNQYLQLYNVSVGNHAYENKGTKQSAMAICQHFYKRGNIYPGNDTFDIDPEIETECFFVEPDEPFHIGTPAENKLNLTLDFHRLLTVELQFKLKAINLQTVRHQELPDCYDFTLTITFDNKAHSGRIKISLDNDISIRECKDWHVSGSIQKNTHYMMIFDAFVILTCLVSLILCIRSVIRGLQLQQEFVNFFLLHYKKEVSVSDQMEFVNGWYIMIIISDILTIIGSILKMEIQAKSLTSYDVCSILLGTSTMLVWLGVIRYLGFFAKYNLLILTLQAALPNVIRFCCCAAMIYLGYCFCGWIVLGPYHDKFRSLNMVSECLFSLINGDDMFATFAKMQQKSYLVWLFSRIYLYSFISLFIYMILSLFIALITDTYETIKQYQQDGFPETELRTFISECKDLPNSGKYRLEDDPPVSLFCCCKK
#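 Test system – HEK293 line with stable expression of human TRPML3-YFP channel · Control set – carbachol 87 µM final as high control (100%), DMSO as low control (0%) · Signal – Fluo-8 calcium dye fluorescence, ex 470-495, em 515-575 nm · Incubation – 1-h 37 °C dye load, 5-s basal, 120-s post-compound reads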
# OX1R antag-2: antagonists of human orexin 1 receptor (OX1R). O43613. 1.8% of 330,000 active. OX1R-expressing cells, FRET antagonist read-out. inhibition, % at 6.6 µM; in the data active means inhibition mostly above about 38%, no sharp cut-off; inactive means mostly below about 40%
# Hits are given with their value; n = inactive; x = no result given.
SMILES,OX1R antag-1,TRPN1 ag,CHO parental Ca,TRPML3 ag,OX1R antag-2
Cc1cc(Cl)ccc1NC(=O)COC(=O)c1cc([N+](=O)[O-])ccc1N1CCOCC1,n,x,n,x,n
O=[N+]([O-])c1c(Nc2ccccn2)cc(Cl)c2nonc12,n,n,n,n,45
O=C(O)CCc1ccc(-c2ccccc2)n1NC(=O)c1sc2ccccc2c1Cl,n,n,n,n,40.7
O=C(Nc1ccc(NC(=O)c2ccc(Cl)c(S(=O)(=O)N3CCOCC3)c2)cc1)c1ccccc1,n,x,n,x,n
COc1ccccc1N1CCN(S(=O)(=O)CCNC(=O)c2ccc(Br)o2)CC1,n,x,n,x,n
O=C(O)c1ccc2c(c1)S(=O)(=O)c1cc(Cl)ccc1C2=O,n,x,n,x,32
NC(=O)COC(=O)c1ccc2c(c1)S(=O)(=O)c1ccccc1C2=O,n,x,n,x,64
COc1ccc(CC(=O)NCC2CCCN(Cc3cc(OC)cc(OC)c3)C2)cc1 (centres undefined),n,x,n,x,n
O=C(CSc1nnc2ccc(-c3ccncc3)nn12)c1cccs1,n,n,n,n,44
COc1cccc(/C=C(/C(=O)OCC(=O)NC2CCCC(C)C2C)c2ccccc2)c1 (centres undefined),n,n,65,n,n
COc1ccc(CC(=O)Nc2cccc(-c3nnc(-c4cccc(C)c4)o3)c2)cc1OC,89,n,94,n,110
CCOC(=O)Cc1csc(SCC(=O)Nc2cc(Cl)ccc2Oc2ccccc2)n1,61,n,62,n,n
CCCCn1c(N)c(N(CCOC)C(=O)C2CC(=O)N(c3cccc(SC)c3)C2)c(=O)[nH]c1=O (centres undefined),n,x,n,x,n
COc1ccc(N=Cc2sc(O)c3ccccc23)cc1,67,33,46,28,n
CSc1nc2ccc(NC(=O)c3ccc(F)c(F)c3)cc2s1,n,n,n,n,n
COc1ccc([N+](=O)[O-])cc1C(=O)C(=O)c1ccccc1,n,x,n,x,n
CCCCC(=O)NC(=S)NNC(=O)c1ccc(Cl)cc1Cl,x,n,x,n,x
Cc1ccc(S(=O)(=O)Nc2c(C)n(C)n(-c3ccccc3)c2=O)cc1C(=O)NCc1ccccc1,n,x,n,x,n
O=[N+]([O-])c1ccc(-c2nnc3n2CCCCC3)cc1,n,x,n,x,32
Cc1ccc(OCC(COCc2ccccc2)NC(C)C)cc1 (centres undefined),n,x,n,x,n
Clc1ccc(-n2cc(COCc3ccccc3)nn2)cc1,n,n,n,n,n
Cc1ccccc1OCCCCn1cnc2ccccc21,n,n,50,n,n
CC(=O)Nc1ccc(NC(=O)CSc2nnc3ccc(-c4cccnc4)nn23)cc1,n,x,n,x,50
